This note sets out measurements from ChEMBL document CHEMBL1123895, “Synthesis and anti-HIV activity of various 2'- and 3'-substituted 2',3'-dideoxyadenosines: a structure-activity analysis” (1987).

The subject of assay [1] is MT4. Description: Cytotoxicity was determined as the dose required to reduce the viability of uninfected MT-4 cells by 50%. The format is functional. The settings on record: Homo sapiens, read-out: CD50 (the source's name). An outline of the steps:
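Mock-infected MT-4 cells incubated 5 days with a range of compound concentrations. Viable cells counted in a blood cell counting chamber after trypan blue staining.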

A short description of assay [2]: Selectivity ratio CD50 to ED50. The format is functional. An outline of the steps:
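Ratio of CD50 to ED50. CD50 is from uninfected MT-4 cells and ED50 from MT-4 cells infected with HIV at 10 CCID50 per well. Both are read after 5 days with compound by trypan blue viable cell counting in a blood cell counting chamber.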

In assay [3] the test system is MT4. Description: (§1) Anti-HIV activity was determined as dose required to protect 50% of the HIV-infected MT-4 cells against destruction. The format is functional, Homo sapiens. The note with it: read-out: ED50 (the source's name). An outline of the steps: (§2)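 MT-4 cells infected with HIV at 10 CCID50 per well, incubated 5 days with a range of compound concentrations. Viable cells counted in a blood cell counting chamber after trypan blue staining.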

Assay [4] relates to MT4. Described as §1. The class given is functional. The settings on record: Homo sapiens, read-out: ED50 (the source's name). An outline of the steps: as §2

A value given as a limit tells only on which side of the number the result lay.

In the case of `Nc1ncnc2c1ncn2[C@H]1CC[C@@H](CO)O1`, the CC50 in assay [1] is 889 µM. Moreover, the Ratio in assay [2] was found to be 148. The EC50 in assay [3] (Homo sapiens, MT4) was determined as 6.2 µM.

For `Nc1ncnc2c1ncn2[C@H]1C[C@H](F)[C@@H](CO)O1` (stereo in doubt; 13) [listing 1 of 2 here], in assay [2], the Ratio was over 2.8.

Regarding `Nc1ncnc2c1ncn2[C@@H]1O[C@H](CO)C[C@@H]1F` [LODENOSINE], the CC50 in assay [1] was over 625 µM. Also, in assay [2], the Ratio is over 18. In addition, in assay [3] (Homo sapiens, MT4), the EC50 turned out to be 35 µM.

As to `Nc1ncnc2c1ncn2[C@H]1C=C[C@@H](CO)O1`, the CC50 in assay [1] turned out to be 34 µM. Also, the Ratio in assay [2] is under 1.2. For the same compound, the EC50 in assay [3] (Homo sapiens, MT4) is over 25 µM.

For `[N-]=[N+]=N[C@H]1C[C@@H](CO)O[C@H]1n1cnc2c(N)ncnc21`, the CC50 in assay [1] came out at 625 µM. Besides, the Ratio in assay [2] was 11.4. Further, in assay [3] (Homo sapiens, MT4), the EC50 worked out at 55 µM.

For the compound `Nc1ncnc2c1ncn2[C@H]1C[C@H](F)[C@@H](CO)O1` (stereo in doubt; 13) [listing 2 of 2 here], the CC50 in assay [1] is over 625 µM. Moreover, the EC50 in assay [3] was determined as 221 µM.

Regarding `Nc1ncnc2c1ncn2[C@@H]1O[C@H](CO)C[C@H]1F`, the EC50 in assay [4] is over 625 µM. Moreover, the CC50 in assay [1] was over 625 µM.

Consider `[N-]=[N+]=N[C@@H]1C[C@@H](CO)O[C@H]1n1cnc2c(N)ncnc21`, for which, in assay [4], the EC50 came to 215 µM. Also, the CC50 in assay [1] is over 625 µM. For the same compound, the Ratio in assay [2] is over 2.9.

Consider `Nc1ncnc2c1ncn2[C@H]1C[C@H](F)[C@@H](CO)O1` (stereo in doubt; 12) [listing 1 of 2 here], for which, in assay [3], the EC50 was 50 µM.

As to `Cc1cn([C@H]2C[C@H](N=[N+]=[N-])[C@@H](CO)O2)c(=O)[nH]c1=O` [ZIDOVUDINE], in assay [1], the CC50 was 4 µM. Besides, the Ratio in assay [2] was 666. Also, the EC50 in assay [3] (Homo sapiens, MT4) is 0.006 µM.

With `Nc1ncnc2c1ncn2[C@H]1C[C@H](F)[C@@H](CO)O1` (stereo in doubt; 12) [listing 2 of 2 here], the Ratio in assay [2] came out at 11.1.
